Results: ChEMBL document CHEMBL1121906, “2-(Aminomethyl)phenols, a new class of saluretic agents. 2. Synthesis and pharmacological properties of the 5-aza isostere of 2-(aminomethyl)-4-(1,1-dimethylethyl)-6-iodophenol” (1981)
Several values for one entry are separate records, joined by “and”; a condition that tells them apart may be missing. Equal values may be shown once.

Experiments:
Rattus norvegicus [1] = species: Rattus norvegicus; test: Duration of effect was measured in hypertensive rat.; assay type: functional
How it was run: (§1)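 Spontaneously hypertensive rats received the compound orally. The read-out was the maximum fall in mean arterial pressure (mmHg ± SE) and the duration of effect in hours. The number of rats varied by treatment, and the protocol follows an earlier report.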

Rattus norvegicus [2] = test: Mean arterial pressure was measured in hypertensive rat at dose of 20 mg/kg, po; assay type: functional, Artery; how it was run: as §1
Rattus norvegicus [3] = test: Saluretic(Na+) effect of compound was measured in rats after oral administration at 3 mg/kg dose; Na+ mequiv*100/cage; assay type: functional
Rattus norvegicus [4] = test: The saluretic (Na+) effect of compound was measured in rats after oral administration at 27 mg/kg dose; Na+ mequiv*100/cage; assay type: functional
Rattus norvegicus [5] = test: The saluretic(K+) effect of compound was measured in rats after oral administration at 3 mg/kg dose; assay type: functional
Rattus norvegicus [6] = test: The saluretic(Cl-) effect of compound was measured in rats after oral administration at 3 mg/kg dose; assay type: functional
Rattus norvegicus [7] = test: The saluretic(Cl-) effect of compound was measured in rats after oral administration at 27 mg/kg dose; Cl-mequiv*100/cage=14; assay type: functional
Rattus norvegicus [8] = test: The saluretic(Na+) effect of compound was measured in rats after oral administration at 27 mg/kg dose; Na+ mequiv*100/cage; assay type: functional
Rattus norvegicus [9] = test: The saluretic (Na+)effect of compound was measured in rats after oral administration at 81 mg/kg dose; assay type: functional
Canis familiaris [10] = test: The saluretic(Na+) effect of compound was measured in dogs after iv administration at 5 mg/kg dose; Na+ mequiv/min=279
Canis familiaris [11] = test: The saluretic(Cl-) effect of compound was measured in dogs after iv administration at 5 mg/kg dose; Cl-mequiv/min=303
Canis familiaris [12] = test: The saluretic(K+) effect of compound was measured in dogs after iv administration at 5 mg/kg dose; K+mequiv/min=20
Rattus norvegicus [13] = test: The saluretic(Cl-) effect of compound was measured in rats after oral administration at 81 mg/kg dose.; assay type: functional
Rattus norvegicus [14] = test: The saluretic(K+) effect of compound was measured in rats after oral administration at 27 mg/kg dose; K+mequiv*100/cage=14; assay type: functional
Rattus norvegicus [15] = test: The saluretic(K+) effect of compound was measured in rats after oral administration at 81 mg/kg dose.; assay type: functional
Rattus norvegicus [16] = test: The saluretic(K+) effect of compound was measured in rats after oral administration at 81 mg/kg dose; K+mequiv*100/cage=14; assay type: functional
Rattus norvegicus [17] = test: The saluretic(K+) effect of compound was measured in rats after oral administration at 3 mg/kg dose; K+ mequiv x 100/cage=14; assay type: functional
Canis familiaris [18] = test: The saluretic(Na+) effect of compound was measured in dogs after iv administration at 3 mg/kg dose; Na+ mequiv/min=279; assay type: functional, Canis lupus familiaris
Rattus norvegicus [19] = test: The saluretic(Cl-) effect of compound was measured in rats after oral administration at 81 mg/kg dose; Cl-mequiv*100/cage=14; assay type: functional
Canis familiaris [20] = test: The saluretic(K+) effect of compound was measured in dogs after iv administration at 3 mg/kg dose; K+mequiv/min=20; assay type: functional, Canis lupus familiaris
Rattus norvegicus [21] = test: Mean arterial pressure was measured in hypertensive rat at dose of 20 mg/kg, ip; details: route intraperitoneal
Rattus norvegicus [22] = test: The saluretic (Na+) effect of compound was measured in rats after oral administration at 9 mg/kg dose; Na+ mequiv*100/cage; assay type: functional
Rattus norvegicus [23] = test: The saluretic(K+) effect of compound was measured in rats after oral administration at 9 mg/kg dose; K+mequiv*100/cage=14; assay type: functional
Rattus norvegicus [24] = test: The saluretic(Cl-) effect of compound was measured in rats after oral administration at 9 mg/kg dose; Cl-mequiv*100/cage=14; assay type: functional
Rattus norvegicus [25] = test: Saluretic(Na+) effect of compound was measured in rats after oral administration at 3 mg/kg dose; Na+ mequiv x 100/cage; assay type: functional
Rattus norvegicus [26] = test: The saluretic (Na+) effect of compound was measured in rats after oral administration at 81 mg/kg dose; Na+ mequiv*100/cage; assay type: functional
Rattus norvegicus [27] = test: The saluretic(Cl-) effect of compound was measured in rats after oral administration at 3 mg/kg dose; Cl- mequiv x 100/cage =14; assay type: functional
Canis familiaris [28] = test: The saluretic(Cl-) effect of compound was measured in dogs after iv administration at 3 mg/kg dose; Cl-mequiv/min=303; assay type: functional, Canis lupus familiaris
Rattus norvegicus [29] = test: The saluretic(K+) effect of compound was measured in rats after oral administration at 3 mg/kg dose; K+mequiv*100/cage=14; assay type: functional
Rattus norvegicus [30] = test: The saluretic(Cl-) effect of compound was measured in rats after oral administration at 3 mg/kg dose; Cl-mequiv*100/cage=14; assay type: functional
Canis familiaris [31] = test: The saluretic(Na+) effect of compound was measured in dogs after iv administration at 2 mg/kg dose; Na+ mequiv/min=279; assay type: functional, Canis lupus familiaris
Canis familiaris [32] = test: The saluretic(K+) effect of compound was measured in dogs after iv administration at 2 mg/kg dose; K+mequiv/min=20; assay type: functional, Canis lupus familiaris
Canis familiaris [33] = test: The saluretic(Cl-) effect of compound was measured in dogs after iv administration; Cl-mequiv/min=303
Rattus norvegicus [34] = species: Rattus norvegicus; test: Duration of effect was measured in hypertensive rat; assay type: functional; how it was run: as §1

Row | SMILES | Max fall (Rattus norvegicus [2]; dose 20 mg/kg) [mmHg] | Diuretic effects (Rattus norvegicus [3]) | Diuretic effects (Rattus norvegicus [4]) | Diuretic effects (Rattus norvegicus [7]; 27 mg/kg) | Diuretic effects (Rattus norvegicus [16]) | Diuretic effects (Canis familiaris [18]) | Diuretic effects (Rattus norvegicus [19]) | Diuretic effects (Canis familiaris [20]) | Diuretic effects (Rattus norvegicus [22]) | Diuretic effects (Rattus norvegicus [23]) | Diuretic effects (Rattus norvegicus [24]) | Diuretic effects (Rattus norvegicus [7]) | Diuretic effects (Rattus norvegicus [26]) | Diuretic effects (Rattus norvegicus [14]) | Diuretic effects (Canis familiaris [28]) | Diuretic effects (Rattus norvegicus [29]) | Diuretic effects (Rattus norvegicus [30]) | further results
1 | CC(C)(C)c1cc(CN)c(O)c(I)n1 | 13 | 178 | 276 | 351 and 444 |  |  |  |  |  |  |  |  |  |  |  |  |  | Duration (Rattus norvegicus [1]): >24 h; Diuretic effects (Rattus norvegicus [5]): 51; Diuretic effects (Rattus norvegicus [6]): 279; Diuretic effects (Rattus norvegicus [8]): 276; Diuretic effects (Rattus norvegicus [9]): 330; Diuretic effects (Canis familiaris [10]): 611; Diuretic effects (Canis familiaris [11]): 729; Diuretic effects (Canis familiaris [12]): 48; Diuretic effects (Rattus norvegicus [13]): 528; Diuretic effects (Rattus norvegicus [14]; 27 mg/kg): 63 and 83; Diuretic effects (Rattus norvegicus [15]): 108
2 | CC(C)(C)c1cc(CN)c(O)cn1 |  |  | 22 |  | 23 | 279 | 98 | 20 | 8 | 7 | 11 | 37 | 63 | 15 | 303 |  |  | Diuretic effects (Rattus norvegicus [17]): 14; Max fall (Rattus norvegicus [21]): 12 mmHg; Diuretic effects (Rattus norvegicus [25]): 14; Diuretic effects (Rattus norvegicus [27]): 14
3 | CC(C)(C)c1cc(I)c(O)c(CN)c1 |  | 146 | 319 |  | 99 | 716 | 489 | 66 | 270 | 77 | 364 | 435 | 351 | 88 | 822 | 51 | 211 | Max fall (Rattus norvegicus [2]; dose 0.312 mg/kg, in the assay text read “0.312 mg/kg” for “20 mg/kg”): 26 mmHg
4 | NS(=O)(=O)c1cc(C(=O)O)c(NCc2ccco2)cc1Cl [FUROSEMIDE] |  |  | 125 | 213 and 370 | 77 |  |  |  | 7 | 14 | 22 |  | 244 | 55 |  |  |  | Max fall (Rattus norvegicus [2]; dose 30 mg/kg, in the assay text read “30 mg/kg” for “20 mg/kg”): 12 mmHg; Diuretic effects (Canis familiaris [31]): 960; Diuretic effects (Canis familiaris [32]): 141; Diuretic effects (Canis familiaris [33]): 1081
5 | NS(=O)(=O)c1cc2c(cc1Cl)NCNS2(=O)=O [HYDROCHLOROTHIAZIDE] | 25 |  |  |  | 37 | 166 | 143 | 33 |  |  |  | 156 |  | 34 | 156 | 34 | 154 | Duration (Rattus norvegicus [34]): <8 h and 12 h
